Data: ChEMBL document CHEMBL3813689, “Discovery of Potent Benzofuran-Derived Diapophytoene Desaturase (CrtN) Inhibitors with Enhanced Oral Bioavailability for the Treatment of Methicillin-Resistant Staphylococcus aureus (MRSA) Infections” (J Med Chem, 2016)
Converted amounts (≈) assume the structure as drawn. The source made the active and inactive calls. The rule behind the calls is not given here.

Assays:
Staphylococcus aureus [1] = experiment: Inhibition of staphyloxanthin pigment formation in Staphylococcus aureus Newman after 48 hrs by spectrophotometric method; assay type: functional, organism-based
Outline: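 Compounds as 20 mM DMSO stocks, serial 2-fold dilutions in DMSO; 40 µL added to 4 mL TSB culture, 37 °C for 48 h, in triplicate. Cells washed twice with PBS, pigment extracted with methanol, OD450 measured; IC50 from dose-response curve fit of OD data.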

Staphylococcus aureus [2] = experiment: Antibacterial activity against Staphylococcus aureus USA400 MW2 infected Balb/c mouse assessed as reduction of bacterial survival in liver at 5.2 mg, ip bid administered for 4.5 days followed by bacterial infection measured after 5 days; assay type: functional
Outline: (§1)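 Female BALB/c mice, 6–8 weeks. Compound in sterile water ip once and every 12 h for 108 h, total 50 or 200 mg/kg; water controls. Infected 12 h after first dose with 4 × 10^7 CFU USA400 MW2 (100 µL). Killed 5 days post infection; liver or kidney CFU counted on TSA after homogenising in PBS/0.1% Triton X-100. n = 13; two-tailed Mann-Whitney.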

Staphylococcus aureus [3] = experiment: Antibacterial activity against Staphylococcus aureus USA400 MW2 infected Balb/c mouse assessed as reduction of bacterial survival in liver at 1.3 mg, ip bid administered for 4.5 days followed by bacterial infection measured after 5 days; assay type: functional; outline: as §1
Staphylococcus aureus [4] = experiment: Antibacterial activity against Staphylococcus aureus USA400 MW2 infected Balb/c mouse assessed as reduction of bacterial survival in kidney at 5.2 mg, ip bid administered for 4.5 days followed by bacterial infection measured after 5 days; assay type: functional; outline: as §1
Staphylococcus aureus [5] = experiment: Antibacterial activity against Staphylococcus aureus USA400 MW2 infected Balb/c mouse assessed as reduction of bacterial survival in kidney at 1.3 mg, ip bid administered for 4.5 days followed by bacterial infection measured after 5 days; assay type: functional, organism-based; outline: as §1
Staphylococcus aureus [6] = experiment: Antibacterial activity against Staphylococcus aureus Mu50 infected Balb/c mouse assessed as reduction of bacterial survival in liver at 5.2 mg, ip bid for 4.5 days administered for 4.5 days followed by bacterial infection measured after 5 days; assay type: functional
Staphylococcus aureus [7] = experiment: Antibacterial activity against Staphylococcus aureus Mu50 infected Balb/c mouse assessed as reduction of bacterial survival in liver at 1.3 mg, ip bid administered for 4.5 days followed by bacterial infection measured after 5 days; assay type: functional
Staphylococcus aureus [8] = experiment: Antibacterial activity against Staphylococcus aureus Mu50 infected Balb/c mouse assessed as reduction of bacterial survival in kidney at 5.2 mg, ip bid administered for 4.5 days followed by bacterial infection measured after 5 days; assay type: functional
Staphylococcus aureus [9] = experiment: Antibacterial activity against Staphylococcus aureus Mu50 infected Balb/c mouse assessed as reduction of bacterial survival in kidney at 1.3 mg, ip bid administered for 4.5 days followed by bacterial infection measured after 5 days; assay type: functional
Trichophyton verrucosum = experiment: Antifungal activity against Trichophyton verrucosum measured after 7 days by serial dilution method; assay type: functional
Outline: (§2)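 Broth serial dilution MIC per NCCLS in RPMI 1640 buffered with 0.165 M MOPS; compounds in DMSO diluted in medium. Dermatophytes incubated at 28 °C, read at 7 days. MIC taken as lowest concentration giving ≥80% growth inhibition versus control (turbidity).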

Trichophyton rubrum = experiment: Antifungal activity against Trichophyton rubrum measured after 7 days by serial dilution method; assay type: functional; outline: as §2
Nannizzia gypsea = experiment: Antifungal activity against Microsporum gypseum measured after 7 days by serial dilution method; assay type: functional; outline: as §2
[10] = tested on: Trichophyton mentagrophytes; experiment: Antifungal activity against Trichophyton mentagrophytes measured after 7 days by serial dilution method; assay type: functional; outline: as §2
[11] = molecular target: T1, 4,4'-diapophytoene desaturase (4,4'-diaponeurosporene-forming) (Staphylococcus aureus (strain Newman), UniProt O07855); experiment: Inhibition of Staphylococcus aureus Newman 6His-tagged CrtN expressed in Escherichia coli BL21(DE3) using diapophytoene as substrate assessed as pigment formation after overnight incubation by spectrophotometric method; parameters: species or system Staphylococcus aureus subsp. aureus str. Newman
T1 sequence (O07855 whole entry): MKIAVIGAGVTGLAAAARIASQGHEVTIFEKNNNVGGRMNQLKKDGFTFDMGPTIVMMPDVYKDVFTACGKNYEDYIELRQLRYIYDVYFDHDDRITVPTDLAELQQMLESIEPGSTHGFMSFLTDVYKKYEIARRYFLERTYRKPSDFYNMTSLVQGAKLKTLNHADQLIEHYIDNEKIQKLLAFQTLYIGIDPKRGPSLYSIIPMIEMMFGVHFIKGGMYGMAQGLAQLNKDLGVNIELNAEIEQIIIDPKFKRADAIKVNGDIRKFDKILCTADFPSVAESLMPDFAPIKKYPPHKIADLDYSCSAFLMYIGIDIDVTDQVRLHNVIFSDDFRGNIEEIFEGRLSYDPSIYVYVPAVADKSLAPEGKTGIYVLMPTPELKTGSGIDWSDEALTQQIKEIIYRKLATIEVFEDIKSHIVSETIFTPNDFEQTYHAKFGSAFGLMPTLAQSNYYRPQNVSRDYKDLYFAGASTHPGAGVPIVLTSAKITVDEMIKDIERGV
Outline: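 Lysate of E. coli BL21(DE3) expressing 6His-CrtN (IPTG 0.5 mM, 16 °C overnight), ~1.41 mg CrtN per reaction, with diapophytoene–phosphatidylcholine emulsion in 0.02 M HEPES pH 7.5 plus FAD. Anaerobic via glucose oxidase 20 U/mL, catalase 20000 U/mL, glucose 2 mM (final). Started with lysate, overnight at 37 °C; triplicate.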

[12] = Aqueous solubility of the compound by HPLC method; assay type: physicochemical
Outline: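 Calibration with standards at 50, 100, 200, 400 and 800 µg/mL in methanol (peak area vs concentration). 10 mg solid stirred in 1 mL pure water for 24 h, more added if still clear; syringe-filtered, 10 µL injected; solubility read from calibration curve.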

[13] = molecular target: T2, 4,4'-diapophytoene desaturase (4,4'-diaponeurosporene-forming) (Staphylococcus aureus (strain Newman)) (UniProt O07855); settings: Staphylococcus aureus subsp. aureus str. Newman; 100 uM
T2 sequence (whole entry): T1 sequence (O07855 whole entry)

Structure (SMILES) | IC50 (Staphylococcus aureus [1]) [nM] | also measured
CN(C/C=C/c1cccc2ccccc12)Cc1cccc2ccoc12 | 888 | 
COC(=O)c1ccc(/C=C/CN(C)Cc2cccc3ccoc23)cc1 | 16.9 | 
CN(C/C=C/c1ccccc1)Cc1cccc2ccoc12 | 247 | 
CN(C/C=C/c1ccccc1[N+](=O)[O-])Cc1cccc2ccoc12 | > 1000 | 
CN(C/C=C/c1cccc(F)c1)Cc1cccc2ccoc12 | 513 | 
Cc1cccc(/C=C/CN(C)Cc2cccc3ccoc23)c1 | > 1000 | 
O=P([O-])([O-])C(CCCc1cccc(Cc2ccccc2)c1)S(=O)(=O)[O-].[K+].[K+].[K+] (stereo not given) |  | Activity (Staphylococcus aureus [2]): 1.58 deltalog10CFU; Activity (Staphylococcus aureus [3]): 0.25 deltalog10CFU; Activity (Staphylococcus aureus [4]): 1.14 deltalog10CFU; Activity (Staphylococcus aureus [5]): Active; Activity (Staphylococcus aureus [6]): 2.84 deltalog10CFU; Activity (Staphylococcus aureus [7]): 1.87 deltalog10CFU; Activity (Staphylococcus aureus [8]): 0.3 deltalog10CFU; Activity (Staphylococcus aureus [9]): 0.25 deltalog10CFU
CN(C/C=C/c1ccco1)Cc1cccc2ccoc12 | > 1000 | 
CN(CCCc1ccccc1)Cc1cccc2ccoc12 | > 1000 | 
CN(C/C=C/C1CCCC1)Cc1cccc2ccoc12 | > 1000 | 
CC(=O)N1CCN(c2ccc(OCC3COC(Cn4ccnc4)(c4ccc(Cl)cc4Cl)O3)cc2)CC1 (stereo not given) [KETOCONAZOLE] |  | MIC80 (lowest concentration giving ≥80% growth inhibition) (Trichophyton verrucosum): 0.0625 µg/mL (≈ 0.118 µM); MIC80 (Trichophyton rubrum): 0.5 µg/mL (≈ 0.941 µM); MIC80 (lowest concentration giving ≥80% growth inhibition) (Nannizzia gypsea): 2 µg/mL (≈ 3.76 µM); MIC=<80 [10]: 0.0625 µg/mL (≈ 0.118 µM)
C/C=C/CN(C)Cc1cccc2ccoc12 | > 1000 | 
CN(C/C=C/c1ccc(Cl)cc1)Cc1cccc2ccoc12.Cl | 6.2 | IC50 [11]: 219 nM; solubility [12]: 7400 µg/mL
CN(C/C=C/c1ccc([N+](=O)[O-])cc1)Cc1cccc2ccoc12 | 71.7 | 
CCN(C/C=C/c1ccccc1)Cc1cccc2ccoc12 | > 1000 | 
CN(Cc1cccc2ccoc12)C[C@@H]1C[C@H]1c1ccccc1 | > 1000 | 
CN(C/C=C/c1ccc2ccccc2c1)Cc1cccc2ccoc12 | 17.1 | 
CN(C/C=C/c1ccc(C(C)(C)C)cc1)Cc1cccc2ccoc12 | 46.7 | 

Structure (SMILES) | IC50 (Staphylococcus aureus [1]) [nM] | also measured
CN(C/C=C/c1ccccc1)Cc1cccc2occc12 | 759 | 
C(=C\c1ccccc1)/CNCc1cccc2ccoc12 | > 1000 | 
CC(C)N(C/C=C/c1ccccc1)Cc1cccc2ccoc12 | > 1000 | 
Cc1ccc(/C=C/CN(C)Cc2cccc3ccoc23)cc1 | 35.2 | 
CN(C/C=C/c1ccc(Cl)cc1Cl)Cc1cccc2ccoc12.Cl | 8.21 | IC50 [11]: 740 nM; solubility [12]: 7200 µg/mL
OC(Cn1cncn1)(Cn1cncn1)c1ccc(F)cc1F [FLUCONAZOLE] |  | MIC=<80 (Trichophyton verrucosum): 2 µg/mL (≈ 6.53 µM); MIC=<80 (Trichophyton rubrum): 1 µg/mL (≈ 3.27 µM); MIC=<80 (Nannizzia gypsea): 8 µg/mL (≈ 26.1 µM); MIC=<80 [10]: 2 µg/mL (≈ 6.53 µM)
C/C(=C\c1ccccc1)CN(C)Cc1cccc2ccoc12 | > 1000 | 
CN(C/C=C/c1ccc(Br)cc1)Cc1cccc2ccoc12.Cl | 6.44 | IC50 [11]: 355 nM; solubility [12]: 3900 µg/mL
CN(C/C=C/c1cccc([N+](=O)[O-])c1)Cc1cccc2ccoc12 | > 1000 | 
CN(CC/C=C/c1ccccc1)Cc1cccc2ccoc12 | > 1000 | 
CN(C/C=C/C1CCCCC1)Cc1cccc2ccoc12 | > 1000 | 
CN(C/C=C/c1ccccc1)Cc1cccc2ccccc12 |  | inhibition [13]: Active
CN(CC#Cc1ccccc1)Cc1cccc2ccoc12 | 164 | 
CN(C/C=C/c1ccc(F)cc1)Cc1cccc2ccoc12 | 31.2 | 
CN(C/C=C/C=C/c1ccccc1)Cc1cccc2ccoc12 | 4.2 | 
CN(C/C=C/c1ccccc1F)Cc1cccc2ccoc12 | 288 | 
COc1ccc(/C=C/CN(C)Cc2cccc3ccoc23)cc1.Cl | 11.1 | IC50 [11]: 684 nM; solubility [12]: 19700 µg/mL
C[C@@H](c1ncncc1F)[C@](O)(Cn1cncn1)c1ccc(F)cc1F [VORICONAZOLE] |  | MIC80 (lowest concentration giving ≥80% growth inhibition) (Trichophyton verrucosum): 0.03125 µg/mL (≈ 0.0895 µM); MIC80 (Trichophyton rubrum): 0.03125 µg/mL (≈ 0.0895 µM); MIC80 (lowest concentration giving ≥80% growth inhibition) (Nannizzia gypsea): 0.25 µg/mL (≈ 0.716 µM); MIC=<80 [10]: 0.03125 µg/mL (≈ 0.0895 µM)
